These results are taken from ChEMBL document CHEMBL1795275, “Substituted benzoxazinones as potent positive allosteric AMPA receptor modulators: part II” (Bioorg Med Chem Lett, 2011).

For experiment [1], the species on record is Rattus norvegicus. In words: Positive allosteric modulation of AMPA receptor in rat embryonic hippocampal neurons assessed as concentration required to double glutamate-induced steady-state current by patch clamp electrophysiology assay. The following applies: Hippocampus. For orientation: Patch clamp records ionic current or voltage across a cell membrane.

Experiment [2] is described as follows: Displacement of [3H]-AMPAKINE from AMPA receptor in rat forebrain cell membranes. More on the design: species or system Membrane. (Loss of bound radioactivity is the signal in a displacement assay; it reports binding, not function.)
The species named for experiment [3] is Rattus norvegicus. In words: Positive allosteric modulation of AMPA receptor in rat hippocampal slices assessed as increase of fEPSP-induced current amplitude at 3 uM. Format: tissue-based. The following applies: Hippocampus. Summed up: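 Field recordings in in vitro hippocampal slices. Result is the percent rise in fEPSP amplitude, measured at the stated compound concentration.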

Active and inactive are the calls of the source. The calls are words filed in the database; no cut-off is given here.

As to `Cc1nccn1CCN1COc2cc3c(cc2C1=O)OC1CCCN1C3=O` (centres undefined), in the experiment filed under Rattus norvegicus [1], the CD stood at 1.8 µM. Besides, in experiment [2], the Ki (as a rule, the dissociation constant of the complex between target and ligand, obtained from inhibition or displacement) was found to be 227 µM.

As to `O=C1c2cc3c(cc2OCN1CCc1cccc([N+](=O)[O-])c1)C(=O)N1CCCC1O3` (centres undefined), the Activity in the experiment filed under Rattus norvegicus [3] was determined as 8%. In the experiment filed under Rattus norvegicus [1], the CD was 0.015 µM. Also, the inhibition constant Ki in experiment [2] is 3.6 µM.

With `O=C1c2cc3c(cc2OCN1CCc1ccsc1)C(=O)N1CCCC1O3` (centres undefined), the Activity in the experiment listed under Rattus norvegicus [3] came to 15%. Further, the CD in the experiment listed under Rattus norvegicus [1] worked out at 0.02 µM. This compound also gave a Ki in experiment [2] of 0.27 µM.

Turning to `O=C1c2cc3c(cc2OCN1CCc1cccc(OC(F)(F)F)c1)C(=O)N1CCCC1O3` (centres undefined), the CD in the experiment listed under Rattus norvegicus [1] was 3 µM. In addition, in experiment [2], the Ki was determined as 13 µM.

As to `O=C1c2cc3c(cc2OCN1CCn1nccn1)C(=O)N1CCCC1O3` (centres undefined), in the experiment filed under Rattus norvegicus [3], the Activity worked out at 7%. For the same compound, the CD in the experiment filed under Rattus norvegicus [1] was determined as 0.8 µM. This compound registered a Ki in experiment [2] of 62 µM.

On to `C[S+]([O-])CCN1COc2cc3c(cc2C1=O)OC1CCCN1C3=O` (centres undefined), for which, in the experiment filed under Rattus norvegicus [3], the Activity was determined as 14%. Also, the CD in the experiment filed under Rattus norvegicus [1] is 0.11 µM. For the same compound, in experiment [2], the affinity corresponds to a Ki of 13 µM.

As for `O=C1c2cc3c(cc2OCN1CCc1ccccc1Cl)C(=O)N1CCCC1O3` (centres undefined), the CD in the experiment listed under Rattus norvegicus [1] is 7.1 µM.

In the case of `N#CSCCN1COc2cc3c(cc2C1=O)OC1CCCN1C3=O` (centres undefined), in the experiment listed under Rattus norvegicus [3], the Activity worked out at 7%. The CD in the experiment filed under Rattus norvegicus [1] was found to be 0.06 µM. Further, the Ki in experiment [2] is 1 µM.

In the case of `O=C1c2cc3c(cc2OCN1CCCc1ccccc1)C(=O)N1CCCC1O3` (centres undefined), the CD in the experiment listed under Rattus norvegicus [1] was determined as 3.6 µM.

Take `O=C1c2cc3c(cc2OCN1Cc1ccccc1)C(=O)N1CCCC1O3` (centres undefined): the CD in the experiment filed under Rattus norvegicus [1] is 6 µM.

Consider `NC(=O)c1cccc(CCN2COc3cc4c(cc3C2=O)OC2CCCN2C4=O)c1` (centres undefined), for which the CD in the experiment listed under Rattus norvegicus [1] was 5 µM. This compound also came in with a Ki in experiment [2] of 620 µM.

As for `O=C1c2cc3c(cc2OCN1CCn1cccn1)C(=O)N1CCCC1O3` (centres undefined), in the experiment listed under Rattus norvegicus [3], the Activity came out at 15%. Further, the CD in the experiment filed under Rattus norvegicus [1] was 0.064 µM. In experiment [2], this compound came in with an inhibition constant (Ki) of 5.1 µM.

Regarding `O=C1c2cc3c(cc2OCN1CCc1ccccc1F)C(=O)N1CCCC1O3` (centres undefined), the CD in the experiment filed under Rattus norvegicus [1] came to 5.4 µM. Also, in experiment [2], the Ki stood at 36 µM.

Consider `O=C1c2cc3c(cc2OCN1CCc1ccc(Cl)cc1)C(=O)N1CCCC1O3` (centres undefined), for which the CD in the experiment listed under Rattus norvegicus [1] was > 40 µM.

As to `CS(=O)(=O)NCCN1COc2cc3c(cc2C1=O)OC1CCCN1C3=O` (centres undefined), the Activity in the experiment filed under Rattus norvegicus [3] amounted to 10%. In the experiment filed under Rattus norvegicus [1], the CD is 0.33 µM. Moreover, the Ki in experiment [2] amounted to 8.4 µM.

As for `O=C1c2cc3c(cc2OCN1CCn1cc(Br)cn1)C(=O)N1CCCC1O3` (centres undefined), the Activity in the experiment listed under Rattus norvegicus [3] is 32%. Moreover, the CD in the experiment filed under Rattus norvegicus [1] turned out to be 0.02 µM. The Ki in experiment [2] amounted to 2.5 µM.

For the compound `O=C1c2cc3c(cc2OCN1CCc1cccs1)C(=O)N1CCCC1O3` (centres undefined), the CD in the experiment filed under Rattus norvegicus [1] stood at 0.032 µM. The Ki in experiment [2] came out at 2 µM.

As to `O=C1c2cc3c(cc2OCN1CCn1cnc([N+](=O)[O-])n1)C(=O)N1CCCC1O3` (centres undefined), in the experiment filed under Rattus norvegicus [3], the Activity was 14%. In the experiment filed under Rattus norvegicus [1], the CD was determined as 0.01 µM. The same compound gave a Ki in experiment [2] of 4.2 µM.

Turning to `O=C1c2cc3c(cc2OCN1c1ccccc1)C(=O)N1CCCC1O3` (centres undefined), in the experiment filed under Rattus norvegicus [1], the CD result was “inactive”.

For the compound `COc1cccc(CCN2COc3cc4c(cc3C2=O)OC2CCCN2C4=O)c1` (centres undefined), in the experiment filed under Rattus norvegicus [1], the CD came to 14 µM. In experiment [2], this compound gave a Ki of 69 µM.

Take `[N-]=[N+]=NCCN1COc2cc3c(cc2C1=O)OC1CCCN1C3=O` (centres undefined): the Activity in the experiment filed under Rattus norvegicus [3] was determined as 16%. For the same compound, in the experiment listed under Rattus norvegicus [1], the CD stood at 0.08 µM. The compound further registered an inhibitory constant (Ki) in experiment [2] of 5.9 µM.

In the case of `O=C1c2cc3c(cc2OCN1CCc1cccc(F)c1)C(=O)N1CCCC1O3` (centres undefined), the Activity in the experiment listed under Rattus norvegicus [3] was 16%. Also, the CD in the experiment filed under Rattus norvegicus [1] is 0.011 µM. Also, in experiment [2], affinity was put at a Ki of 0.5 µM.

For the compound `C[C@H]1CN2C(=O)c3cc4c(cc3O[C@@H]2O1)OCO4`, the CD in the experiment filed under Rattus norvegicus [1] amounted to 2 µM.

In the case of `O=C1c2cc3c(cc2OCN1CCc1cccc(Br)c1)C(=O)N1CCCC1O3` (centres undefined), the CD in the experiment listed under Rattus norvegicus [1] came out at 1.6 µM. Further, the Ki in experiment [2] stood at 150 µM.

As for `O=C1c2cc3c(cc2OC2CCCN12)OCCO3` (centres undefined), the CD in the experiment filed under Rattus norvegicus [1] is 2.3 µM.

`O=C1c2cc3c(cc2OCN1CCc1c[nH]cn1)C(=O)N1CCCC1O3` (centres undefined): in the experiment filed under Rattus norvegicus [1], the CD was 5.1 µM. In experiment [2], the affinity corresponds to a Ki of 225 µM.

On to `O=C1c2cc3c(cc2OCN1CCO)C(=O)N1CCCC1O3` (centres undefined), for which the CD in the experiment listed under Rattus norvegicus [1] came to 1.3 µM. The affinity in experiment [2], expressed as Ki, was 33 µM.

Regarding `C[C@@H]1CN2C(=O)c3cc4c(cc3O[C@H]2O1)OCO4`, the CD in the experiment filed under Rattus norvegicus [1] came to 200 µM.
